Data on one compound can be found in ChEMBL document CHEMBL4725387, “Synthesis and pharmacological evaluation of piperidine (piperazine)-amide substituted derivatives as multi-target antipsychotics” (Bioorg Med Chem Lett, 2020).

pIC50, pKi: −log10 of the molar value. Activity calls are given as the source filed them. No cut-off for these calls is given here.

One data set concerns the target D(2) dopamine receptor (Homo sapiens, UniProt P14416). As to the kind of experiment: Binding affinity to D2 receptor (unknown origin). The procedure, abridged: (§1)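 Radioligand displacement binding. Ki is the mean ± SEM of three experiments.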
In data set [1] the target is T1, 5-hydroxytryptamine receptor 1A (Homo sapiens, UniProt P08908).
T1 sequence (P08908 whole entry): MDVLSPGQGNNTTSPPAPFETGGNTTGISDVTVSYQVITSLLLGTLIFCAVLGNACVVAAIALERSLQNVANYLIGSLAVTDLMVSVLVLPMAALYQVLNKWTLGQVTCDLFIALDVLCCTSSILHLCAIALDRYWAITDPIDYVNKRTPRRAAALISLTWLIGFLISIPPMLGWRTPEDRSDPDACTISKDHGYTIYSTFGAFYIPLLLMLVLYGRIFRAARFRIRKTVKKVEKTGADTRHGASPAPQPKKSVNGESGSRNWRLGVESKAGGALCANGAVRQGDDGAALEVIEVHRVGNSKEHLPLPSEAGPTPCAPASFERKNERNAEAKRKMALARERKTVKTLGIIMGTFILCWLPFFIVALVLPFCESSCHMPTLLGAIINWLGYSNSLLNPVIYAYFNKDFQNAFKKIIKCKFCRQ
Put plainly: Binding affinity to 5HT1A receptor (unknown origin). The procedure, abridged:
as §1

Data set [2] concerns the target 5-hydroxytryptamine receptor 2A (Homo sapiens, UniProt P28223). As to the kind of experiment: Binding affinity to 5HT2A receptor (unknown origin).
Data set [3] addresses 5-hydroxytryptamine receptor 6 (Homo sapiens, UniProt P50406). As to the kind of experiment: Binding affinity to 5HT6 receptor (unknown origin). In a few lines:
as §1

Data set [4] addresses T2, Alpha-2A adrenergic receptor (Homo sapiens, UniProt P08913).
T2 sequence (P08913 whole entry): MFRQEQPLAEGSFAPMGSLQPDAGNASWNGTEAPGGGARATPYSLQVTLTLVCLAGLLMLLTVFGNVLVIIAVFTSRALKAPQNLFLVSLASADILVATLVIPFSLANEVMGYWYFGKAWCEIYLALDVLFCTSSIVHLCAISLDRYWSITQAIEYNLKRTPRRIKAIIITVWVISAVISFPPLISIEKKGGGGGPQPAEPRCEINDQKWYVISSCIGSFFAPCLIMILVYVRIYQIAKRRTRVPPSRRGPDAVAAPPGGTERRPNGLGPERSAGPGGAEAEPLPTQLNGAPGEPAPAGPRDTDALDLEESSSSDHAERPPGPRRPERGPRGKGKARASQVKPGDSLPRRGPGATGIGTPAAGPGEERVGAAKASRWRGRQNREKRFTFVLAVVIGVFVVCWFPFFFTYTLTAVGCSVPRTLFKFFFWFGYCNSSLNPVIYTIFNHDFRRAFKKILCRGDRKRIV
Put plainly: Binding affinity to alpha2 adrenergic receptor (unknown origin). The procedure, abridged:
as §1

A further data set concerns the target Histamine H1 receptor (Homo sapiens, UniProt P35367). Put plainly: Binding affinity to H1 receptor (unknown origin). The class given is ADME.
The target in data set [5] is T3, 5-hydroxytryptamine receptor 2C (Homo sapiens, UniProt P28335).
T3 sequence (P28335 whole entry): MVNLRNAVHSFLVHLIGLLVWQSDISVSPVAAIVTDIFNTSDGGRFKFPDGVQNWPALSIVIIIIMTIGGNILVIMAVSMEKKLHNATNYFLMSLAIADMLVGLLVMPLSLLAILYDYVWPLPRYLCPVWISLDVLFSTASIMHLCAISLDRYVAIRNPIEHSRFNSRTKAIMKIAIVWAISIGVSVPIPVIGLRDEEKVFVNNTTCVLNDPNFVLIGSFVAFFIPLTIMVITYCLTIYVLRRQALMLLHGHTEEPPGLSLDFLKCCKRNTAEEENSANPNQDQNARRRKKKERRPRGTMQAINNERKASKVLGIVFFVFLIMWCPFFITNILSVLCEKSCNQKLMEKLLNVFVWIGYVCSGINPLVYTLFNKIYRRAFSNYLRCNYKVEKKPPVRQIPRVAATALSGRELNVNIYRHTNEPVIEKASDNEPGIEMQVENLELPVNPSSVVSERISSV
As to the kind of experiment: Binding affinity to 5HT2C receptor (unknown origin). In a few lines: as §1

Data set [6] relates to Mus musculus. As to the kind of experiment: Antipsychotic activity in po dosed mouse assessed as suppression of apomorphine-induced climbing behaviour. In kind it is functional. The procedure, abridged: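 Mice climbing induced by apomorphine 1.0 mg/kg sc. Test article given po at 0.01, 0.03, 0.1, 0.3 and 1.0 mg/kg in 30% PEG 400. ED50 reported with 95% confidence limits.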

Data set [7] relates to Mus musculus. As to the kind of experiment: Antipsychotic activity in po dosed mouse assessed as suppression in DOI-induced head twitching response. In kind it is functional. In a few lines: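 Mouse head twitch induced by DOI 1.0 mg/kg ip. Oral pretreatment at 0.01, 0.03, 0.1, 0.3 and 1.0 mg/kg in 30% PEG 400. ED50 reported with 95% confidence limits.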
The test system of data set [8] is Mus musculus. As to the kind of experiment: Antipsychotic activity in po dosed mouse assessed as reduction in MK-801-induced hyperlocomotor activity. The class given is functional. In a few lines:
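Mice hyperactivity induced by MK-801 0.3 mg/kg sc, locomotor activity recorded. Oral dosing at 0.01–1.0 mg/kg (five doses) in 30% PEG 400. ED50 reported with 95% confidence limits.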

The subject of data set [9] is Rattus norvegicus. Put plainly: Antipsychotic activity in po dosed rat assessed as suppression in conditioned avoidance response measured after 90 mins by CAR test. The class given is functional. In a few lines: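 Rat conditioned avoidance responding tested 90 min after a single oral dose of 0.05, 0.15, 0.45 or 1.35 mg/kg in 30% PEG 400. n = 10 per group. Mean ± SEM, compared with vehicle (P < 0.05). ED50 reported.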

Data set [10] concerns Rattus norvegicus. As to the kind of experiment: Memory enhancement effect in rat assessed as increase in total exploratory time for novel objects at 0.01 mg/kg, po administered 1 hr prior to acquisition trial and measured after 24 hrs by novel object recognition test. The class given is functional, organism-based. The settings on record: time 25.0 hrs. The procedure, abridged: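 Rat novel object recognition, n = 10. Oral dosing in 30% PEG 400 1 h before the acquisition trial with two identical objects. At 24 h one object was replaced by a novel one and exploration times were scored. Mean ± SEM, post-hoc Student's t-test versus vehicle.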

A short description of data set [11]: Cmax in rat at 10 mg/kg, po. The class given is ADME, organism-based. Details: route oral, dose 10 mg/kg. The settings on record: in vivo. The procedure, abridged:
(§2)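 Male rats, n = 6 per group, given a single oral dose of 10 mg/kg. PK parameters taken from serum concentration–time profiles: Cmax, Tmax, t1/2, AUC0-t, AUC0-∞, CL/F, F%.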

Data set [12] is described as follows: Tmax in rat at 10 mg/kg, po. In kind it is ADME, organism-based. Conditions: in vivo. The procedure, abridged: as §2
Data set [13] can be described thus: AUC (0 to t) in rat at 10 mg/kg, po. Details: dose 10 mg/kg. The class given is ADME, organism-based. The settings on record: in vivo. The procedure, abridged: as §2
Data set [14] in a line: AUC (0 to infinity) in rat at 10 mg/kg, po. The class given is ADME, organism-based. Details: route oral, time infinity, dose 10 mg/kg. Conditions: in vivo. In a few lines: as §2
The nature of data set [15]: Apparent oral clearance in rat at 10 mg/kg, po. The settings on record: in vivo. The class given is ADME, organism-based. The procedure, abridged: as §2
Data set [16] in a line: Oral bioavailability in rat at 10 mg/kg. The class given is ADME, organism-based. Conditions: in vivo. In a few lines: as §2
The nature of data set [17]: AUC (0 to t) in rat at 3 mg/kg, iv. The class given is ADME, organism-based. Further details: dose 3 mg/kg. The settings on record: in vivo. The procedure, abridged:
(§3)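 Male rats, n = 6 per group, given a single intravenous dose of 3 mg/kg. PK parameters taken from serum concentration–time profiles: t1/2, AUC0-t, AUC0-∞, clearance.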

The nature of data set [18]: AUC (0 to infinity) in rat at 3 mg/kg, iv. The class given is ADME, organism-based. Further details: route intravenous, time infinity, dose 3 mg/kg. The settings on record: in vivo. The procedure, abridged:
as §3

In data set [19] the target is Voltage-gated inwardly rectifying potassium channel KCNH2 (Homo sapiens, UniProt Q12809). As to the kind of experiment: Inhibition of human ERG by patch-clamp method.
Sequence of Voltage-gated inwardly rectifying potassium channel KCNH2 (Q12809 whole entry): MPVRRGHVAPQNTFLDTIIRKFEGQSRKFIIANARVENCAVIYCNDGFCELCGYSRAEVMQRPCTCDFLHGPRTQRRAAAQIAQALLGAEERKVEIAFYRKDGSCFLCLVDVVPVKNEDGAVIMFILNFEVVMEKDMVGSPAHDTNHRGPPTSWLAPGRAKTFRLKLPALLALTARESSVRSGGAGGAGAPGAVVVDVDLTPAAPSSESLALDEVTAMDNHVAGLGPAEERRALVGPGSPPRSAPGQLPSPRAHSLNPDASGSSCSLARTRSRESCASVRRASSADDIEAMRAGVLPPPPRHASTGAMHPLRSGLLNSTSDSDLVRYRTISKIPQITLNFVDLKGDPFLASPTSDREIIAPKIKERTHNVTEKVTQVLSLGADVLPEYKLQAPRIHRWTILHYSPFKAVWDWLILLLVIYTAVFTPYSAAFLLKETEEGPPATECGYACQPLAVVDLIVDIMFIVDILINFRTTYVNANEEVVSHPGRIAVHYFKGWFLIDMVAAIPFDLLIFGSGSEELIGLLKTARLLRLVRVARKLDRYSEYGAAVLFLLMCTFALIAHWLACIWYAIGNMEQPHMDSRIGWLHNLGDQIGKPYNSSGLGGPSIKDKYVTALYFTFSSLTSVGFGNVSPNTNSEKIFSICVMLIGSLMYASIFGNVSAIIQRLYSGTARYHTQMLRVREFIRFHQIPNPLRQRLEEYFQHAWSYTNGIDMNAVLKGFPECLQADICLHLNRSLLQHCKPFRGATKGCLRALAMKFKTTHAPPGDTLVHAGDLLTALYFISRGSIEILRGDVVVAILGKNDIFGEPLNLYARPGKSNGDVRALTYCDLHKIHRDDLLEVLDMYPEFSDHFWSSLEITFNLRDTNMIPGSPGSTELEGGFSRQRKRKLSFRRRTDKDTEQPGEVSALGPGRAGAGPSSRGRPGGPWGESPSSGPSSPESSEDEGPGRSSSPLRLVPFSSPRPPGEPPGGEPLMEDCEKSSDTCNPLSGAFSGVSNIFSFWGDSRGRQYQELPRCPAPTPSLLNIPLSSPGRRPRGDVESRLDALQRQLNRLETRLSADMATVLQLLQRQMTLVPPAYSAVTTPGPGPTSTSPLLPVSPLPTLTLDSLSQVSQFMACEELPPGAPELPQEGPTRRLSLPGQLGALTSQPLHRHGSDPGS

Sequence of Histamine H1 receptor (P35367 whole entry): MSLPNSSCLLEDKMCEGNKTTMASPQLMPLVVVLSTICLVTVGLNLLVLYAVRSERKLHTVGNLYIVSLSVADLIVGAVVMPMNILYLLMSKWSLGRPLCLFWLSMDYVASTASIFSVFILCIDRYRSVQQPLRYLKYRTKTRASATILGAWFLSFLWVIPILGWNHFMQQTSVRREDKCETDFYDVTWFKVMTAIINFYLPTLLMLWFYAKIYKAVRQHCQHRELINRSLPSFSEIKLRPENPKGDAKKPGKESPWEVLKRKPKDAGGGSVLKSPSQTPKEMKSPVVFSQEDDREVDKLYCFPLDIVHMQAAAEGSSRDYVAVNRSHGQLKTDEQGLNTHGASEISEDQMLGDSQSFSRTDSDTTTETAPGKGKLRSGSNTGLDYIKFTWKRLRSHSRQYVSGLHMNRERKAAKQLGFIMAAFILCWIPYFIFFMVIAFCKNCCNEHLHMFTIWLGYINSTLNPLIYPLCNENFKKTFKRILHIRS
Sequence of 5-hydroxytryptamine receptor 6 (P50406 whole entry): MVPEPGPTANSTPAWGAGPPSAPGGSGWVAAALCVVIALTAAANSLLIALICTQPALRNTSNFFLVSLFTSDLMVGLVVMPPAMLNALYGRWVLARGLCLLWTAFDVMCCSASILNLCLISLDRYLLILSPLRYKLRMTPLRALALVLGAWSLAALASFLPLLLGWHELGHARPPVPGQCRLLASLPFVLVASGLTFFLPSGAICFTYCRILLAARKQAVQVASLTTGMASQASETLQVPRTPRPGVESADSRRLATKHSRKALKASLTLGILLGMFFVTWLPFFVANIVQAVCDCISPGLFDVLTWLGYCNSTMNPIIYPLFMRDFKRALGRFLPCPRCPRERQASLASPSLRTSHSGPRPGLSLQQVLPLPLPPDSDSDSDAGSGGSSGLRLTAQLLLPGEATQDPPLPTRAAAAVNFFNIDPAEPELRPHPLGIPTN
Sequence of D(2) dopamine receptor (P14416 whole entry): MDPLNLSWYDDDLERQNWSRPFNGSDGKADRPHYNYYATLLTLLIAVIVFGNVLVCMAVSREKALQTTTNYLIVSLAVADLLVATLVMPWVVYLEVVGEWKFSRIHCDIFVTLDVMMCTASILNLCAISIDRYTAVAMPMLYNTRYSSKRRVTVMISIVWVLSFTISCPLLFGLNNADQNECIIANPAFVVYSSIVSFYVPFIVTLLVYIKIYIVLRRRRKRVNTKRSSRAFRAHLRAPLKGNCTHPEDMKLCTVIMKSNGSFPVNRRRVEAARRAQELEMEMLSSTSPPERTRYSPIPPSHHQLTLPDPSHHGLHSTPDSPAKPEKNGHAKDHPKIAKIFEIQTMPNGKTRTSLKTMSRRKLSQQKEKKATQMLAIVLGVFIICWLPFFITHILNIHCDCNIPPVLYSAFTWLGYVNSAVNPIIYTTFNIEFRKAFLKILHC
Sequence of 5-hydroxytryptamine receptor 2A (P28223 whole entry): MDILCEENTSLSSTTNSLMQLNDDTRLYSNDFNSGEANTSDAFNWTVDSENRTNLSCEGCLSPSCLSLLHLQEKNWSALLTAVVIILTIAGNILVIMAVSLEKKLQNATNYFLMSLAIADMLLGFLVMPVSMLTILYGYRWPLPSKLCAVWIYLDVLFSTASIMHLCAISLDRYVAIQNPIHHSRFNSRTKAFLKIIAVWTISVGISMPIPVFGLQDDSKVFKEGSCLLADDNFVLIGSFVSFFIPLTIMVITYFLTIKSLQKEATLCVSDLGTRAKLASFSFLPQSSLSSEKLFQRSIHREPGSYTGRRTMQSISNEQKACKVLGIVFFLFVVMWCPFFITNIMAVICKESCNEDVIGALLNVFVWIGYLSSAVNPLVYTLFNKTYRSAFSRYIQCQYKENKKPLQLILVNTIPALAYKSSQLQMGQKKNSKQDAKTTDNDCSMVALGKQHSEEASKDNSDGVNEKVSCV

For `CC(=O)Nc1ccc(OCCCN2CCC(c3noc4cc(F)ccc34)CC2)cc1`, the pKi on D(2) dopamine receptor was 8.68; in data set [1], 8.46; in [2] it was 8.11; in data set [3], 7.89; in data set [4] it was 7.79; on Histamine H1 receptor, 5.67. The compound also gave a pKi in [5] of 5.70. Further, the ED50 in the data set on Mus musculus [6] was 0.28 mg/kg; in the data set with Mus musculus [7], 0.22 mg/kg; with Mus musculus [8], 0.19 mg/kg; in the data set with Rattus norvegicus [9] (1.5 h) it was 0.28 mg/kg. In addition, the Activity result with Mus musculus [7] and in the data set on Rattus norvegicus [9] was “Dose-dependent effect” in each case. In addition, the outcome in the data set with Rattus norvegicus [10] was inactive. In data set [11], this compound registered a Cmax of 745 ng/mL. The Tmax in [12] was 7 h. Further, the AUC(0-t) in data set [13] turned out to be 9490 ng·h/mL; in [17], 879 ng·h/mL. Also, the AUC in [14] worked out at 9638.27 ng·h/mL; in data set [18], 931.48 ng·h/mL. Moreover, in [15], the CL/F was 0.173 mL/min. This compound displayed a F in data set [16] of 31.04%. This compound showed a pIC50 in [19] of 5.53.
